Where a chain is given by its changes, count along the chain named. Several values for one entry are separate records, joined by “and”; a condition that tells them apart may be missing. Equal entries are not always repeated. Where two headings read alike, the source gives them in different places.
Key:
PKCδC1B Y238G = settings: PKCδC1B mutant homologous to Y239A; ref Supplementary Table S1; cited from earlier work
PKCδC1B L250R = settings: cited from earlier work
PKCθC1B wild-type = biological target: T1, PKCθC1B wild-type (Mus musculus, UniProt Q02111); assay: [3H]PDBu binding assay
T1 sequence (Q02111 232-281): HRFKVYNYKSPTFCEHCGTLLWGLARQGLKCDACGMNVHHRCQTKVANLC
How it was run: (§1)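 GST-cleaved mouse PKCθ C1B (residues 232–281), E. coli-expressed, affinity/gel-filtration purified. PEG-precipitation [3H]PDBu binding; Kd from saturable plus linear non-specific fit. Ki: [3H]PDBu at 2–5-fold each construct's Kd, DOG or SAG 1–100000 nM, dried from chloroform with phospholipid, sonicated. PS dependence: total phospholipid 100 μg/ml, PS 0–100%, remainder PC, relative to 100% PS. Means ± S.E.M., three independent experiments.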

PKCδC1B = settings: cited from earlier work
PKCθC1B W253G = biological target: T2, PKCθC1B W253G (Mus musculus, UniProt Q02111, W253G); assay: [3H]PDBu binding assay
T2 sequence (Q02111 232-281 W253G): T1 sequence (Q02111 232-281) with W22G

PKCδC1B L255D = settings: in the presence or absence of PS; cited from earlier work
PKCδC1B W252K = settings: cited from earlier work
PKCθC1B T243A = biological target: T3, PKCθC1B T243A (Mus musculus, UniProt Q02111, T243A); assay: [3H]PDBu binding assay
T3 sequence (Q02111 232-281 T243A): T1 sequence (Q02111 232-281) with T12A
How it was run: as §1

PKCθC1B L255G = biological target: T4, PKCθC1B L255G (Mus musculus, UniProt Q02111, L255G); assay: [3H]PDBu binding assay
T4 sequence (Q02111 232-281 L255G): T1 sequence (Q02111 232-281) with L24G
How it was run: as §1

PKCδC1B L254G = settings: PKCδC1B mutant homologous to L255G; ref Supplementary Table S1; cited from earlier work
PKCδC1B W252G = settings: PKCδC1B mutant homologous to W253G; ref Supplementary Table S1; cited from earlier work
PKCδC1B L255K = settings: cited from earlier work
PKCθC1B Y239A = biological target: T5, PKCθC1B Y239A (Mus musculus, UniProt Q02111, Y239A); assay: [3H]PDBu binding assay
T5 sequence (Q02111 232-281 Y239A): T1 sequence (Q02111 232-281) with Y8A
How it was run: as §1

PKCδC1B L250D = settings: in the presence or absence of PS; cited from earlier work
PKCθC1B Q258G = biological target: T6, PKCθC1B Q258G (Mus musculus, UniProt Q02111, Q258G); assay: [3H]PDBu binding assay
T6 sequence (Q02111 232-281 Q258G): T1 sequence (Q02111 232-281) with Q27G
How it was run: as §1

PKCδC1B L250K = settings: cited from earlier work

CCCC(=O)O[C@@H]1[C@@H](C)[C@@]2(O)[C@@H](C=C(CO)C[C@]3(O)C(=O)C(C)=C[C@@H]23)[C@@H]2C(C)(C)[C@]12OC(=O)CCC [PDBu, phorbol 12,13-dibutyrate]
reduction in the binding affinity compared with the wild-type (PKCδC1B Y238G): 60 fold | reduction in PDBu binding (PKCδC1B L250R; in the absence of lipid): 6.6 fold | reduction in PDBu binding (PKCδC1B L250R; in the presence of lipid): 340 fold | [3H]PDBu binding at 5% PS (PKCθC1B wild-type; 5% PS in PS/PC, relative to binding at 100% PS): Approximately 30% | [3H]PDBu binding in 100% PC (PKCθC1B wild-type; 100% PC (0% PS)): essentially no binding | PDBu binding at 50% PS relative to the level at 100% PS (PKCθC1B wild-type; PS/PC mixture, total phospholipid 100 μg/ml, PKCθC1B): 90.5% | Kd (PKCθC1B wild-type; read-out: PDBu Kd, PKCθ C1B WT, mean ± S.E.M. of triplicate independent experiments): 0.39 ± 0.2 nM | activity at 50% PS (PKCδC1B): approximately 100% | PDBu binding at 50% PS relative to the level at 100% PS (PKCθC1B W253G; PS/PC mixture, total phospholipid 100 μg/ml, W253G): 59.3% | reduction in binding affinity compared with the wild-type (PKCθC1B W253G; W253G vs wild-type PKCθC1B (Kd for PDBu, Ki for DOG/SAG)): 7.56 fold and 8 fold | Kd (PKCθC1B W253G; read-out: PDBu Kd, PKCθ C1B W253G, mean ± S.E.M.): 2.95 ± 0.19 nM | effect of mutation on strong binding of PDBu (PKCδC1B L255D): completely abolished | activity at 50% PS as percent of the maximum activity (PKCδC1B W252K; 50% PS): approximately 55% | binding affinity compared with the wild-type (PKCδC1B W252K; in the absence of the PS): remained almost the same | effect on PDBu binding compared with the wild-type (PKCδC1B W252K; in the presence of PS): 3 fold | PDBu binding at 50% PS relative to the level at 100% PS (PKCθC1B T243A; PS/PC mixture, total phospholipid 100 μg/ml, T243A): 98.2% | reduction in binding affinity compared with the wild-type (PKCθC1B T243A; T243A vs wild-type PKCθC1B (Kd for PDBu, Ki for DOG/SAG)): 1.64 fold | Kd (PKCθC1B T243A; read-out: PDBu Kd, PKCθ C1B T243A, mean ± S.E.M.): 0.64 ± 0.06 nM | reduction in binding affinity compared with the wild-type (PKCθC1B L255G; L255G vs wild-type PKCθC1B (Kd for PDBu, Ki for DOG/SAG)): 11.4 fold and 11 fold | PDBu binding at 50% PS relative to the level at 100% PS (PKCθC1B L255G; PS/PC mixture, total phospholipid 100 μg/ml, L255G): 92.8% | PS percentage giving maximal [3H]PDBu binding (PKCθC1B L255G; PS/PC mixtures, L255G, decrease at 100% PS): 50–75% | Kd (PKCθC1B L255G; read-out: PDBu Kd, PKCθ C1B L255G, mean ± S.E.M.): 4.44 ± 0.56 nM | reduction in affinity for PDBu compared with the wild-type (PKCδC1B L254G): > 1000 fold | reduction in affinity for PDBu compared with the wild-type (PKCδC1B W252G): 31 fold | reduction in PDBu binding (PKCδC1B L255K; in the absence of lipid): 2.9 fold | reduction in PDBu binding (PKCδC1B L255K; in the presence of lipid): 250 fold | PDBu binding at 50% PS relative to the level at 100% PS (PKCθC1B Y239A; PS/PC mixture, total phospholipid 100 μg/ml, Y239A): 130.7% | PS percentage giving maximal [3H]PDBu binding (PKCθC1B Y239A; PS/PC mixtures, Y239A, decrease at 100% PS): 50–75% | reduction in binding affinity compared with the wild-type (PKCθC1B Y239A; Y239A vs wild-type PKCθC1B (Kd for PDBu, Ki for DOG/SAG)): 8.51 fold and 9 fold | Kd (PKCθC1B Y239A; read-out: PDBu Kd, PKCθ C1B Y239A, mean ± S.E.M.): 3.32 ± 0.34 nM | effect of mutation on strong binding of PDBu (PKCδC1B L250D): completely abolished | PDBu binding at 50% PS relative to the level at 100% PS (PKCθC1B Q258G; PS/PC mixture, total phospholipid 100 μg/ml, Q258G): 85.7% | reduction in binding affinity compared with the wild-type (PKCθC1B Q258G; Q258G vs wild-type PKCθC1B (Kd for PDBu, Ki for DOG/SAG)): 1720 fold | Kd (PKCθC1B Q258G; read-out: PDBu Kd, PKCθ C1B Q258G, mean ± S.E.M.): 670 ± 150 nM | binding affinity compared with the wild-type (PKCδC1B L250K; in the absence of the PS): remained almost the same | effect on PDBu binding compared with the wild-type (PKCδC1B L250K; in the presence of PS): 3 fold
